Series [1] addresses T1, Nitric oxide synthase, inducible (Homo sapiens, UniProt P35228). Nature of the series: Inhibition of iNOS (unknown origin).
Series [2] has as its target T1, Nitric oxide synthase, inducible. Nature of the series: Inhibition of N-terminal his6-tagged recombinant human iNOS expressed in Escherichia coli at 1 uM preincubated for 15 mins followed by NADPH addition and measured after 30 mins by HPLC analysis relative to control. The conditions noted are these: time 45.0 min. A digest of the protocol:
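Recombinant human iNOS in 100 mM HEPES pH 7.4 with 0.1 mM CaCl2, 1 mM DTT, 0.5 mg/mL BSA, 10 μM FMN, 10 μM FAD, 30 μM BH4, 10 μg/mL calmodulin and 10 μM L-Arg. Compound pre-incubated 15 min at 37 °C. NADPH added to start the reaction, run 30 min at 37 °C, stopped with cold CH3CN. Product measured by OPA/NAC derivatization and fluorescence HPLC (ex 335/em 439 nm). […] IC50 from seven concentrations in triplicate, mean ± SD.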

Series [3] addresses T2, Nitric oxide synthase 3 (Bos taurus) (UniProt P29473).
T2 sequence (whole entry): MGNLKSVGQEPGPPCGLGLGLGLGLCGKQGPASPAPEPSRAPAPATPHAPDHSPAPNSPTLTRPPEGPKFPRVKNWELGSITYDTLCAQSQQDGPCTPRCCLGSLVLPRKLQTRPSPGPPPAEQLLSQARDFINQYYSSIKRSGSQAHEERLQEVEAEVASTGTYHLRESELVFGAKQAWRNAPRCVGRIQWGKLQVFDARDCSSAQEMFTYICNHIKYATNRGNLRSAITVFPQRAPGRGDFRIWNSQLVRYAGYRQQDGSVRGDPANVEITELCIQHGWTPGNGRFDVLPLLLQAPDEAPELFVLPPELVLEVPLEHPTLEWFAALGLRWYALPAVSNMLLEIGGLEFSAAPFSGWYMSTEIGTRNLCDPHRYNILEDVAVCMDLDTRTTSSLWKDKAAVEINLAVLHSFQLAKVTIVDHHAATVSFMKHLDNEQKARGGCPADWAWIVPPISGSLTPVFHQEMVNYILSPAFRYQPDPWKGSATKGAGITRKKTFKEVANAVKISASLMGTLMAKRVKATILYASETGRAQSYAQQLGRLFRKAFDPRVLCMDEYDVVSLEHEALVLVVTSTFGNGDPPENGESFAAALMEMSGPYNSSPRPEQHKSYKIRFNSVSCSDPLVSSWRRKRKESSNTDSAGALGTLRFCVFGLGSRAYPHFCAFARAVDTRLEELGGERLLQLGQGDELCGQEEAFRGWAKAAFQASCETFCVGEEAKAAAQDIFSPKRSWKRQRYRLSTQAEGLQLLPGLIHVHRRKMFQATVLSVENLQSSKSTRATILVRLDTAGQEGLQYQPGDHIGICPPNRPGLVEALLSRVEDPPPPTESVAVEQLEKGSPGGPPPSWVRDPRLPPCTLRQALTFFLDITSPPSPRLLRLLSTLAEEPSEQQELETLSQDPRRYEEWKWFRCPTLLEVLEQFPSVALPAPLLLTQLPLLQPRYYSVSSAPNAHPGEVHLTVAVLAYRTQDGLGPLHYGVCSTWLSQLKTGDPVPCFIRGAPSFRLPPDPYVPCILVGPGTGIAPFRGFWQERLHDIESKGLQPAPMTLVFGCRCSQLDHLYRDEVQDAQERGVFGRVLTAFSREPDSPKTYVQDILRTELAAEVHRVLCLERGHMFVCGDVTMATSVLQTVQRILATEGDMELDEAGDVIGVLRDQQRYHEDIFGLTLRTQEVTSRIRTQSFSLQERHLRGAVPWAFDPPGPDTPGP
Briefly: Inhibition of full length N-terminal his-tagged bovine eNOS (2 to 1205 residues) expressed in Escherichia coli at 10 uM preincubated for 15 mins followed by NADPH addition and measured after 30 mins by HPLC analysis relative to control. To be noted: time 45.0 min. A digest of the protocol:
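Recombinant bovine eNOS in HEPES buffer with 2 mM CaCl2 plus the same cofactor mix as the iNOS assay (DTT, BSA, FMN, FAD, BH4, calmodulin, 10 μM L-Arg). Compound pre-incubated 15 min at 37 °C. NADPH-started reaction run 30 min at 37 °C, quenched with cold CH3CN. Read by OPA/NAC fluorescence HPLC. […] IC50 from seven concentrations in triplicate.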

Series [4] relates to MDA-MB-231. Nature of the series: Antiproliferative activity against human MDA-MB-231 cells assessed as reduction in cell viability measured after 5 days by PrestoBlue reagent based assay. Format: functional. The conditions noted are these: MDA-MB-231, 120 h. An outline of the steps:
(§1)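 MDA-MB-231 cells grown in DMEM with 10% FBS and 2 mM L-glutamine. Seeded 2000 cells/well, grown 24 h, then treated 5 days over 0.001–100 μM in triplicate wells. Read with PrestoBlue (10% v/v, 120 min), fluorescence ex 540/em 590 nm. Normalized to 0.1% DMSO controls. EC50 from sigmoidal variable-slope fit, mean ± SD, n = 3 independent experiments.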

Series [5] concerns the target T1, Nitric oxide synthase, inducible. Nature of the series: Inhibition of N-terminal his6-tagged recombinant human iNOS expressed in Escherichia coli preincubated for 15 mins followed by NADPH addition and measured after 30 mins by HPLC analysis. An outline of the steps: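 Recombinant human iNOS in 100 mM HEPES pH 7.4 with 0.1 mM CaCl2, 1 mM DTT, 0.5 mg/mL BSA, 10 μM FMN, 10 μM FAD, 30 μM BH4, 10 μg/mL calmodulin and 10 μM L-Arg. NADPH added to start the reaction, run 30 min at 37 °C, stopped with cold CH3CN. IC50 from seven concentrations in triplicate, mean ± SD.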

For a further series, the target named is T3, Nitric oxide synthase 3 (Bos taurus, UniProt P29473).
T3 sequence (P29473 whole entry): T2 sequence (whole entry)
Nature of the series: Inhibition of full length N-terminal his-tagged bovine eNOS (2 to 1205 residues) expressed in Escherichia coli preincubated for 15 mins followed by NADPH addition and measured after 30 mins by HPLC analysis. A digest of the protocol: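 Recombinant bovine eNOS in HEPES buffer with 2 mM CaCl2 plus the same cofactor mix as the iNOS assay (DTT, BSA, FMN, FAD, BH4, calmodulin, 10 μM L-Arg). NADPH-started reaction run 30 min at 37 °C, quenched with cold CH3CN. Read by OPA/NAC fluorescence HPLC. IC50 from seven concentrations in triplicate.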

Series [6] relates to MDA-MB-231. Briefly: Antiproliferative activity against human MDA-MB-231 cells assessed as reduction in cell viability upto 100 uM measured after 5 days by PrestoBlue reagent based assay. Format: functional. The conditions noted are these: time 5.0 day. A digest of the protocol:
as §1

The subject of series [7] is MCF-12A. Nature of the series: Antiproliferative activity against human MCF-12A cells assessed as reduction in cell viability measured after 5 days by PrestoBlue reagent based assay. Format: functional. The conditions noted are these: 120 h. An outline of the steps: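 MCF-12A cells (DMEM/F12 1:1, 5% equine serum, EGF, hydrocortisone, cholera toxin, insulin) seeded 2000 cells/well, grown 24 h, then exposed 5 days to 0.001–100 μM in triplicate. Read with PrestoBlue (10% v/v, 120 min), ex 540/em 590 nm. Normalized to 0.1% DMSO controls. EC50 from sigmoidal variable-slope fit, mean ± SD of 3 independent experiments.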

Series [8] deals with MCF-12A. Briefly: Antiproliferative activity against human MCF-12A cells assessed as reduction in cell viability at 50 uM measured after 5 days by PrestoBlue reagent based assay relative to control. The series is classed as functional. To be noted: time 5 day. An outline of the steps: (§2)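 MCF-12A cells grown in DMEM/F12 (1:1) with 5% equine serum, EGF, hydrocortisone, cholera toxin and insulin, at 37 °C and 5% CO2. Seeded 2000 cells/well in triplicate and grown 24 h, then treated 5 days. Read with PrestoBlue (10% v/v, 120 min), fluorescence ex 540/em 590 nm. Viability normalized to 0.1% DMSO-treated cells (100%).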

Series [9] has as its system MCF-12A. Briefly: Antiproliferative activity against human MCF-12A cells assessed as reduction in cell viability at 25 uM measured after 5 days by PrestoBlue reagent based assay relative to control. To be noted: time 5.0 day. Format: functional. A digest of the protocol: as §2
Series [10] deals with MDA-MB-231. Briefly: Inhibition of cell migration in human MDA-MB-231 cells assessed as reduction in cell motility incubated for 24 hrs by scratch wound healing assay. Format: functional, cell-based. A digest of the protocol:
(§3)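 MDA-MB-231 cells seeded 20×10^4 cells/well, incubated 12 h, then serum-starved (1% FBS) for 24 h. Monolayer scratched with a pipette tip, washed with PBS and treated at 25 μM in starvation medium, with 0.1% DMSO as control. Wound imaged at 0 and 24 h (4× objective). Wound area measured to give percent closure.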

The test system of series [11] is MDA-MB-231. Briefly: Inhibition of cell migration in human MDA-MB-231 cells assessed as reduction in wound closure incubated for 24 hrs by microscopic analysis. Format: functional. Further details: scale not given: the % may be the effect or the level left. An outline of the steps: as §3
Series [12] in a line: Metabolic stability in rat liver microsome assessed as half life pretreated for 5 mins followed by NADPH and measured after 60 mins by HPLC analysis. The series is classed as ADME. The conditions noted are these: liver microsomes, time 65 min. A digest of the protocol: (§4)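 Compound from 2 mM DMSO stock diluted in PBS with Sprague–Dawley rat liver microsomes and warmed 5 min at 37 °C. NADPH (10 mM stock) added, incubated 60 min at 37 °C, quenched with cold CH3CN and centrifuged. At least three repeats, verapamil as positive control. CLint scaled using 45 mg microsomal protein/g liver and 40 g liver/kg body weight.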

A short description of series [13]: Metabolic stability in rat liver microsome assessed as hepatic clearance pretreated for 5 mins followed by NADPH and measured after 60 mins by HPLC analysis. The series is classed as ADME. The conditions noted are these: liver microsomes, time 65 min. An outline of the steps:
as §4
For orientation: Liver microsomes are vesicles of endoplasmic reticulum, rich in cytochrome P450 enzymes.

Another series concerns MDA-MB-231 (human). Briefly: Potency index, ratio of 1400W EC50 to test compound EC50 for antiproliferative activity against human MDA-MB-231 cells assessed as reduction in cell viability measured after 5 days by PrestoBlue reagent based assay. To be noted: time 5 day.

Calls of active or inactive are those of the source. The calls are words filed in the database; no cut-off is given here. A value given as a limit tells only on which side of the number the result lay.

T1 sequence (P35228 whole entry): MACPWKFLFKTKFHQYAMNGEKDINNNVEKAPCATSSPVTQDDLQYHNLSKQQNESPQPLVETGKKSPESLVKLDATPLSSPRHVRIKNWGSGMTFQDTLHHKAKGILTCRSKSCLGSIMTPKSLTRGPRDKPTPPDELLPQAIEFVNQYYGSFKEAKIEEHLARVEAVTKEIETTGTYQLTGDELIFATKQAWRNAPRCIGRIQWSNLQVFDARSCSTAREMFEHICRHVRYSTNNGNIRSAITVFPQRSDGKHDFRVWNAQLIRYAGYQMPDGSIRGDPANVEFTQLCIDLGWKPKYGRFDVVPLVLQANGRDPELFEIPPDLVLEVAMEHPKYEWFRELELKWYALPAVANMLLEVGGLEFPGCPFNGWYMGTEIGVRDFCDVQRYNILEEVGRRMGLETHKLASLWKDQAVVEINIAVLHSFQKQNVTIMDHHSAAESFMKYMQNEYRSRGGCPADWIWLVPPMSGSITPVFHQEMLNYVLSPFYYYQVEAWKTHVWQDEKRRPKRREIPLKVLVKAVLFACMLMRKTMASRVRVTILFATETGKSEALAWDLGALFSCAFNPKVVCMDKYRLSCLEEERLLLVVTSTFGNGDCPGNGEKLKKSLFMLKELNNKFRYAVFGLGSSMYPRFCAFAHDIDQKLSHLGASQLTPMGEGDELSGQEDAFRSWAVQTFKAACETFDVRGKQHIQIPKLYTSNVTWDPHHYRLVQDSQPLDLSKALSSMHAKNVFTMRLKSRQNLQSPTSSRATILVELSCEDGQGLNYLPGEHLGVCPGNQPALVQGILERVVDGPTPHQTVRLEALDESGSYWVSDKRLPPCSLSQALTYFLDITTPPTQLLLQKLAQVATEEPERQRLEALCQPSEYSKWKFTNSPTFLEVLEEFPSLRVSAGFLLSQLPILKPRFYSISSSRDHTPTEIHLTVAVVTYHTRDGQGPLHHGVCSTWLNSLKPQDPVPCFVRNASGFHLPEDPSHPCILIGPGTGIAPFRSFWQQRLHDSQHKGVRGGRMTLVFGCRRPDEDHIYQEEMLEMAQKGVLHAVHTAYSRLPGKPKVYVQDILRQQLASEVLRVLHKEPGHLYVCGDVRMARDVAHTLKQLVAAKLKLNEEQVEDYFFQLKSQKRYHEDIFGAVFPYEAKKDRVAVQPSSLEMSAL

Usually IC50 stands for the midpoint of a concentration-inhibition curve. Regarding `COC(=O)[C@@H](N)CCCNC(=N)N[N+](=O)[O-]` [L-NAME], half-maximal inhibition in series [1] (IC50) was put at 13.5 µM.
For orientation: inhibition means the share of the control response that was lost under treatment. For `CC(=N)NCc1ccc(NS(=O)(=O)c2ccc([N+](=O)[O-])cc2)cc1`, the inhibition result in series [2] and in series [3] was “inactive” each time.
What is called EC50 is the midpoint of the concentration-response curve. Turning to `CC(=N)NCc1cccc(CN)c1` [1400W], the EC50 in the series on MDA-MB-231 [4] was more than 100 µM.
Consider `N=C(NCc1cccc(CNS(=O)(=O)c2ccc([N+](=O)[O-])cc2)c1)c1ccc(C(F)(F)F)cc1`, for which the inhibition in series [2] stood at 72%; in [3], 26%.
For `N=C(NCc1cccc(CNS(=O)(=O)c2ccc([N+](=O)[O-])cc2)c1)c1ccc(Cl)cc1`, the inhibition in series [2] stood at 65%; in series [3], 19%.
Turning to `Cc1ccc(S(=O)(=O)NCc2cccc(CNC(=N)c3ccc(C(F)(F)F)cc3)c2)cc1`, the inhibition is 59% in series [2] and 28% in [3].
As to `N=C(NCc1ccc(NS(=O)(=O)c2ccc([N+](=O)[O-])cc2)cc1)c1ccccc1`, the inhibition in series [2] was determined as 52%. In series [3], the inhibition result is “inactive”. Also, the figures for the half-maximal inhibitory concentration (IC50) (in series [5]; against Nitric oxide synthase 3) were 0.832 µM and more than 50 µM, respectively. For the same molecule, in the series with MDA-MB-231 [4], the EC50 was more than 100 µM. Moreover, the result in the series on MDA-MB-231 [6] was inactive.
For the molecule `CC(=N)NCc1cccc(CNS(=O)(=O)c2ccc(C)cc2)c1`, the inhibition entry in series [2] and in series [3] was “inactive” in each case.
For orientation: half-life means the time in which the quantity being followed falls by half. The CLint scaled is a measure of how fast metabolising enzymes remove a compound, apart from limits set by blood flow. For `Br.Cc1ccc(S(=O)(=O)NCc2cccc(CNC(=N)c3ccccc3)c2)cc1`, the inhibition in [2] came to 83%. For the same molecule, the inhibition result in series [3] is “inactive”. Also, the IC50 in [5] is 0.065 µM; on Nitric oxide synthase 3, more than 50 µM. The 50% effective concentration (EC50) amounted to 24.7 µM with MDA-MB-231 [4] and 79 µM in the series on MCF-12A [7]. For the same molecule, the Activity turned out to be 91% in the series on MCF-12A [8] and 15% in the series on MDA-MB-231 [11]. Besides, the outcome in the series with MCF-12A [9] was inactive. Besides, the outcome in the series with MDA-MB-231 [10] was Active. Moreover, the half-life in series [12] worked out at 38 min. The CLint scaled in series [13] is 39.6 mL/min/kg. Besides, the “Ratio EC50” value with MDA-MB-231 (human) is 4.
On to `N=C(NCc1ccc(NS(=O)(=O)c2ccc([N+](=O)[O-])cc2)cc1)c1ccc(Cl)cc1`, for which the inhibition came out at 69% in series [2] and 46% in series [3].
Take `Cc1ccc(S(=O)(=O)NCc2cccc(CNC(=N)c3ccc(Cl)cc3)c2)cc1`: the results for the inhibition in [2] and in series [3] were 72% and 18%, respectively.
For `N=C(NCc1ccc(NS(=O)(=O)c2ccc([N+](=O)[O-])cc2)cc1)c1ccc(C(F)(F)F)cc1`, the inhibition entry in series [2] and in series [3] was “inactive” each time.
Regarding `N=C(NCc1cccc(CNS(=O)(=O)c2ccc([N+](=O)[O-])cc2)c1)c1ccccc1`, the inhibition in series [2] was 71%; in series [3], 35%.
